Data: paper PMC7671694 (Pharmaceutical Biology, 2020)
“Also recorded” adds a separate entry of the source.

Experiments:
Type in all cases: in vivo, Swiss male mice
[1] = tested on: scopolamine-induced memory impairment in mice; assay: Novel object recognition test; conditions: test phase
Summary of the method: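 Swiss male mice, n = 10/group. Test compound (5, 10 or 15 mg/kg) p.o. in saline 1 h before, scopolamine 1.5 mg/kg i.p. 30 min before. Box is 45 × 45 × 50 cm; 5-min sample phase, then 5-min test 24 h later with one object replaced. Nose/forepaw contact is scored as exploration, normalized to total exploration time. Repeated-measures two-way ANOVA, Tukey; mean ± SEM.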

[2] = tested on: scopolamine-induced memory impairment in mice; assay: Y-maze test in scopolamine-treated mice; conditions: scopolamine 1.5 mg/kg i.p. alone; compared with control group; p < 0.01
Summary of the method: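 Swiss male mice, n = 10/group. Test compound p.o. in saline 1 h before, scopolamine 1.5 mg/kg i.p. 30 min before a 10-min session. Arm entry means all four legs inside. Alternation (%) = alternations/(total entries − 2) × 100; entries serve as locomotor index. Arms cleaned with 10% ethanol. One-way ANOVA, Tukey; mean ± SEM.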

[3] = tested on: scopolamine-induced memory impairment in mice; assay: Morris water maze; conditions: scopolamine 1.5 mg/kg i.p. alone
Summary of the method: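 Swiss male mice, n = 10/group. Test compound p.o. in saline 1 h before, scopolamine 1.5 mg/kg i.p. 30 min before each session. Training runs over 6 days, 4 trials/day about 2 min apart, maximum 1 min per trial, then 10 s on the platform if not found. Day 7 probe without platform. Mean ± SEM; repeated-measures two-way ANOVA (training), one-way ANOVA (probe), Tukey.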

[4] = training trials, day 1 to day 6

SMILES	normalized time exploring novel object versus familiar object ([1]; 5 mg/kg p.o. + scopolamine 1.5 mg/kg i.p., p < 0.001)	normalized time exploring novel object versus familiar object ([1]; scopolamine 1.5 mg/kg i.p. alone, p > 0.05)	spontaneous alternation (%) [2]	time spent in the target quadrant ([3]; probe trial day 7, compared with control group)	escape latency [3, 4]	travel (swimming) distance [3, 4]
COc1cc2c(cc1OC)C(=O)C(CC1CCN(Cc3ccccc3)CC1)C2 (stereo not drawn) [donepezil]	significantly longer	–	–	–	–	–
CN1[C@@H]2C[C@@H](OC(=O)[C@H](CO)c3ccccc3)C[C@H]1[C@@H]1O[C@@H]12 [scopolamine]	–	no statistically significant difference	significantly lower; also recorded: significantly decreased	significantly lower; also recorded: decreased	no significant differences	no significant differences
